From ChEMBL document CHEMBL2016458, “Design and optimization of quinazoline derivatives as melanin concentrating hormone receptor 1 (MCHR1) antagonists” (Bioorg Med Chem Lett, 2012)
≈ marks a conversion by molar mass, not a printed value.

Biological target: T1, Melanin-concentrating hormone receptor 1 (Homo sapiens, UniProt Q99705)
Assay: biochemical
Type: cell-based, CHO-K1
Conditions: not given

T1 sequence (Q99705 whole entry): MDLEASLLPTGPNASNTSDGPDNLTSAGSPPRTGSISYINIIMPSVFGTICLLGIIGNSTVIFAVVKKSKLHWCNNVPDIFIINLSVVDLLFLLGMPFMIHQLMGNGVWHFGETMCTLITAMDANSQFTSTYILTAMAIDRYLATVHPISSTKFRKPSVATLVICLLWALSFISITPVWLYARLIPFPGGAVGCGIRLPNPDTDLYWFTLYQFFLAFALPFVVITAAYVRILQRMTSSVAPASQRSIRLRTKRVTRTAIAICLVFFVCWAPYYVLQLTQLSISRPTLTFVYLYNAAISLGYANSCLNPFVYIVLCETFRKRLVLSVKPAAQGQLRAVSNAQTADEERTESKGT

Structure (SMILES) | IC50 [nM]
Cc1nc(N2CCC(N3CCCC3)CC2)nc2ccc(NC(=O)C(C)(C)Oc3ccc(Cl)cc3)cc12 | > 10000
Cc1nc(N2CCC(N)CC2)nc2ccc(NC(=O)COc3ccc(Cl)cc3)cc12 | 150
Cc1nc(N2CCN(C(=O)C(C)C)CC2)nc2ccc(NC(=O)COc3ccc(Cl)cc3)cc12 | 225
Cc1nc(N2CCN(C3CC3)CC2)nc2ccc(NC(=O)COc3ccc(Cl)cc3)cc12 | 270
Cc1nc(N2CCC(C(N)=O)CC2)nc2ccc(NC(=O)COc3ccc(OC(F)(F)F)cc3)cc12 | 23
Cc1nc(N2CCC(N3CCCC3)CC2)nc2ccc(NC(=O)COc3ccc(OC(F)(F)F)cc3)cc12 | 31
Cc1nc(N2CCC(O)(c3ccc(F)cn3)CC2)nc2ccc(NC(=O)COc3ccc(OC(F)(F)F)cc3)cc12 | 213
Cc1nc(N2CCN(C3CCCC3)CC2)nc2ccc(NC(=O)COc3ccc(Cl)cc3)cc12 | 96
Cc1nc(N2CCN(S(C)(=O)=O)CC2)nc2ccc(NC(=O)COc3ccc(Cl)cc3)cc12 | > 10000
Cc1nc(N2CCN(C(=O)c3ccccc3)CC2)nc2ccc(NC(=O)COc3ccc(Cl)cc3)cc12 | 7300
Cc1nc(N2CCC(C(=O)NC3CC3)CC2)nc2ccc(NC(=O)COc3ccc(OC(F)(F)F)cc3)cc12 | 9
Cc1nc(N2CCC(N3CCCC3)CC2)nc2ccc(NC(=O)C(C)Oc3ccc(Cl)cc3)cc12 (stereo not drawn) | 258

System: not listed separately
Assay: Solubility of the compound in 5% DMSO and 95% PBS after overnight incubation using plate shaker
Type: physicochemical
Conditions: 5% DMSO and 95% PBS; read-out: solubility
Outline: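 A 10 mM DMSO stock was diluted into PBS to a final 500 µM (5% DMSO). The mix was left to precipitate overnight at RT on a plate shaker, then centrifuged. Supernatant absorbance was read at 260, 280 and 620 nm. Solubility is the absorbance ratio of PBS supernatant to an acetonitrile reference (100 and 500 µM). The 620 nm reading was used to exclude visible contamination.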

Structure (SMILES) | solubility [µM]
Cc1nc(N2CCC(N3CCCC3)CC2)nc2ccc(NC(=O)C(C)Oc3ccc(Cl)cc3)cc12 (stereo not drawn) | 272 (≈ 134 µg/mL)

Biological target: hERG (KCNH2) (Homo sapiens, UniProt Q12809)
Assay: Inhibition of human ERG at 1 uM
Conditions: not given

Chain of hERG (KCNH2) (Q12809 whole entry): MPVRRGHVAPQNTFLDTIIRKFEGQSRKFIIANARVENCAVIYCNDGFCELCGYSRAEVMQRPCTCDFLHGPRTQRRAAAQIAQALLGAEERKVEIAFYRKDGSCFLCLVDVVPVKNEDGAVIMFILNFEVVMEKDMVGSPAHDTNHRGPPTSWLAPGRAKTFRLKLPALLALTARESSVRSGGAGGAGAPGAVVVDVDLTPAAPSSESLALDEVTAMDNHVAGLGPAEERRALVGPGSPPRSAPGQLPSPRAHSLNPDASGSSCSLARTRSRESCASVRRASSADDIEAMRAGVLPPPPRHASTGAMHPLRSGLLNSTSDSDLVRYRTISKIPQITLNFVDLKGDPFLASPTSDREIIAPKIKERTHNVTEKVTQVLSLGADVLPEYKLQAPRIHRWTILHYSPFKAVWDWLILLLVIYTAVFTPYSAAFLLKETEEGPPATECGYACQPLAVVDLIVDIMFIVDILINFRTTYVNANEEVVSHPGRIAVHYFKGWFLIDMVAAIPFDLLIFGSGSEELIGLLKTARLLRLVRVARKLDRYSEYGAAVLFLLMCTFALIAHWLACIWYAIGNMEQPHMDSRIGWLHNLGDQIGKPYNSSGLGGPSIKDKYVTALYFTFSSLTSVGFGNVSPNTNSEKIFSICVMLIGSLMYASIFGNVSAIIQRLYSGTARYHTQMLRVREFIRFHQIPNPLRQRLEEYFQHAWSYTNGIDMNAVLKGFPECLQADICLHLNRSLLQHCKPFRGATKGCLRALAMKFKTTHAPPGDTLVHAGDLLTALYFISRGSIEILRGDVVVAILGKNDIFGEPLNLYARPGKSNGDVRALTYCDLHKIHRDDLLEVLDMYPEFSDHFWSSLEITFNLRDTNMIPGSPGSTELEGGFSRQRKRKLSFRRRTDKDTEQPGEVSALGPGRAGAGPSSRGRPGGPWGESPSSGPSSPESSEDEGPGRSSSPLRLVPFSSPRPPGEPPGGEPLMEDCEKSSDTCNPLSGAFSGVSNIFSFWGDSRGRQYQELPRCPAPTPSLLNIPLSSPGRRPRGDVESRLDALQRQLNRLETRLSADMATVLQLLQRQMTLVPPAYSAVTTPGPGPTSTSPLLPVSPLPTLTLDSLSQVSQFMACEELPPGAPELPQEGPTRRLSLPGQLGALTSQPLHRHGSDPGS

Structure (SMILES) | inhibition at 1 µM [%]
Cc1nc(N2CCC(N3CCCC3)CC2)nc2ccc(NC(=O)C(C)Oc3ccc(Cl)cc3)cc12 (stereo not drawn) | 76

System: not listed separately
Assay: Metabolic stability in mouse liver microsomes assessed as compound remaining at 10 uM after 30 mins by HPLC analysis
Type: ADME, Microsome
Conditions: read-out: Stability
Outline: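 Compound at 10 µM was incubated with 1 mg/ml mouse or pooled human liver microsomes in 0.1 M phosphate buffer, pH 7.4. Reaction was started with NADPH and run 30 min at 37 °C. Result is % parent remaining.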

Structure (SMILES) | remaining at 0.5 h, 10 µM [%]
Cc1nc(N2CCC(N3CCCC3)CC2)nc2ccc(NC(=O)C(C)Oc3ccc(Cl)cc3)cc12 (stereo not drawn) | 34

System: not listed separately
Assay: Stability in mouse blood assessed as compound remaining after 30 mins by HPLC analysis
Type: ADME, tissue-based
Conditions: read-out: Stability

Structure (SMILES) | remaining at 0.5 h [%]
Cc1nc(N2CCC(N3CCCC3)CC2)nc2ccc(NC(=O)C(C)Oc3ccc(Cl)cc3)cc12 (stereo not drawn) | 67

Biological target: T1, Melanin-concentrating hormone receptor 1
Assay: Antagonist activity at human MCHR1 expressed in CHO-K1 cells assessed as inhibition of MCH peptide mediated response measuring [3H]inositol phosphate production by IP3-SPA-YSI assay
Type: functional, cell-based
Conditions: not given

Structure (SMILES) | IC50 [nM]
Cc1nc(N2CCC(N3CCCC3)CC2)nc2ccc(NC(=O)C(C)(C)Oc3ccc(Cl)cc3)cc12 | > 10000
Cc1nc(N2CCC(N)CC2)nc2ccc(NC(=O)COc3ccc(Cl)cc3)cc12 | 610
Cc1nc(N2CCN(C(=O)C(C)C)CC2)nc2ccc(NC(=O)COc3ccc(Cl)cc3)cc12 | 91
Cc1nc(N2CCN(C3CC3)CC2)nc2ccc(NC(=O)COc3ccc(Cl)cc3)cc12 | 350
Cc1nc(N2CCC(C(N)=O)CC2)nc2ccc(NC(=O)COc3ccc(OC(F)(F)F)cc3)cc12 | 32
Cc1nc(N2CCC(N3CCCC3)CC2)nc2ccc(NC(=O)COc3ccc(OC(F)(F)F)cc3)cc12 | 120
Cc1nc(N2CCC(O)(c3ccc(F)cn3)CC2)nc2ccc(NC(=O)COc3ccc(OC(F)(F)F)cc3)cc12 | 59
Cc1nc(N2CCN(C3CCCC3)CC2)nc2ccc(NC(=O)COc3ccc(Cl)cc3)cc12 | 150
Cc1nc(N2CCN(S(C)(=O)=O)CC2)nc2ccc(NC(=O)COc3ccc(Cl)cc3)cc12 | > 10000
Cc1nc(N2CCN(C(=O)c3ccccc3)CC2)nc2ccc(NC(=O)COc3ccc(Cl)cc3)cc12 | > 10000
Cc1nc(N2CCC(C(=O)NC3CC3)CC2)nc2ccc(NC(=O)COc3ccc(OC(F)(F)F)cc3)cc12 | 3
Cc1nc(N2CCC(N3CCCC3)CC2)nc2ccc(NC(=O)C(C)Oc3ccc(Cl)cc3)cc12 (stereo not drawn) | 401
